Key:
HCT-116 [1] = experiment: Antiproliferative activity against human HCT116 cells after 72 hrs by MTT assay; type: functional, cell-based; conditions: HCT-116, 72 h
Raji = experiment: Antiproliferative activity against human Raji cells after 72 hrs by MTT assay; type: functional, cell-based
Summary of the method: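 Log-phase cells were plated at 10000-15000 per well and exposed to serial concentrations after 24 h for 72 h. Read-out was MTT for 1-3 h, then 20% SDS overnight and absorbance at 570 nm. IC50 was calculated from growth versus untreated control, as mean ± SEM of at least three independent experiments.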

MM1.S = experiment: Antiproliferative activity against human MM1S cells after 72 hrs by MTT assay; type: functional, cell-based
MCF7 = experiment: Antiproliferative activity against human MCF7 cells after 72 hrs by MTT assay; type: functional, cell-based; conditions: MCF7, 72 h
[2] = target: T1, PI3-kinase p110-alpha/p85-alpha (Homo sapiens) (UniProt P27986+P42336); experiment: Inhibition of recombinant human full length N-terminal His-tagged/untagged p110alpha/p85alpha expressed in baculovirus expression system at 500 nM using PIP2 as substrate after 1 hr by Kinase-Glo reagent-based assay relative to control
[3] = target: T2, Serine/threonine-protein kinase mTOR (Homo sapiens, UniProt P42345); experiment: Inhibition of recombinant N-terminal FLAG-tagged human mTOR (1362 to end residues) at 500 nM using ULight-4E-BP1 (Thr37/46) peptide as substrate after 1 hr by fluorescence assay relative to control
HCT-116 [4] = experiment: Antiproliferative activity against human HCT116 cells at 5 uM after 72 hrs by MTT assay relative to control; type: functional; conditions: HCT-116, 72 h
Summary of the method: (§1)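 HCT116 cells were grown in DMEM and Ramos cells in RPMI 1640, each with 10% FBS and penicillin/streptomycin, at 37 °C in 5% CO2. Log-phase cells were seeded at 10000-15000 per well and dosed after 24 h at 5 or 0.5 μM for 72 h. MTT was added for 1-3 h, followed by 20% SDS overnight, and A570 was read. Percent inhibition is relative to untreated control, as the mean of at least two experiments.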

HCT-116 [5] = experiment: Antiproliferative activity against human HCT116 cells at 0.5 uM after 72 hrs by MTT assay relative to control; type: functional; conditions: HCT-116, 72 h; summary of the method: as §1
Ramos [6] = experiment: Antiproliferative activity against human Ramos cells at 5 uM after 72 hrs by MTT assay relative to control; type: functional; summary of the method: as §1
Ramos [7] = experiment: Antiproliferative activity against human Ramos cells at 0.5 uM after 72 hrs by MTT assay relative to control; type: functional; summary of the method: as §1
[8] = target: T2, Serine/threonine-protein kinase mTOR; experiment: Inhibition of recombinant N-terminal FLAG-tagged human mTOR (1362 to end residues) using ULight-4E-BP1 (Thr37/46) peptide as substrate after 1 hr by fluorescence assay
Summary of the method: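 mTOR enzyme, ATP, compound and ULight-4E-BP1 (Thr37/46) peptide in kinase buffer were incubated 1 h at room temperature. EDTA quench plus Eu-anti-phospho-4E-BP1 antibody was added and equilibrated 1 h. TR-FRET was read at excitation 320 or 340 nm and emission 665 nm. Curves were fitted, and values are means of at least two experiments.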

MV4-11 = experiment: Antiproliferative activity against human MV4-11 cells after 72 hrs by MTT assay; type: functional, cell-based; conditions: MV4-11, 72 h
OCI-AML2 = experiment: Antiproliferative activity against human OCI-AML2 cells after 72 hrs by MTT assay; type: functional, cell-based; conditions: OCI-AML2, 72 h
OCI-AML-3 = experiment: Antiproliferative activity against human OCI-AML3 cells after 72 hrs by MTT assay; type: functional, cell-based; conditions: OCI-AML-3, 72 h
[9] = target: T1, PI3-kinase p110-alpha/p85-alpha (Homo sapiens); experiment: Inhibition of recombinant human full length N-terminal His-tagged/untagged p110alpha/p85alpha expressed in baculovirus expression system at 1000 nM using PIP2 as substrate after 1 hr by Kinase-Glo reagent-based assay relative to control
Summary of the method: (§2)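 PI3Kα (p110α/p85α) incubated with PIP2 substrate and ATP in kinase buffer for 1 h at room temperature. Kinase-Glo reagent was then added for 15 min before luminescence read-out. Inhibition rate at 100 or 1000 nM is the mean of at least two experiments.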

[10] = target: T1, PI3-kinase p110-alpha/p85-alpha (Homo sapiens); experiment: Inhibition of recombinant human full length N-terminal His-tagged/untagged p110alpha/p85alpha expressed in baculovirus expression system at 100 nM using PIP2 as substrate after 1 hr by Kinase-Glo reagent-based assay relative to control; summary of the method: as §2

Row | SMILES | IC50 (HCT-116 [1]) [µM] | IC50 (Raji) [µM] | IC50 (MM1.S) [µM] | IC50 (MCF7) [µM] | inhibition [2] [%] | inhibition [3] [%] | IC50 [8] [µM] | IC50 (MV4-11) [µM] | IC50 (OCI-AML2) [µM] | IC50 (OCI-AML-3) [µM] | inhibition [9] [%] | inhibition [10] [%] | inhibition at 5 µM (HCT-116 [4]) [%] | inhibition at 0.5 µM (HCT-116 [5]) [%] | inhibition at 5 µM (Ramos [6]) [%] | inhibition at 0.5 µM (Ramos [7]) [%]
1 | Cc1cccnc1NC(=O)Nc1ccc(-c2nc(N3CCOCC3)c3cnn(CCCCCCC(=O)NO)c3n2)cc1 | 0.0246 | 0.019 | 0.0202 |  |  |  |  |  |  |  |  |  |  |  |  | 
2 | O=C(CCCCCCn1ncc2c(N3CCOCC3)nc(-c3cc[nH]c3)nc21)NO | 0.107 | 0.0153 | 0.0523 | 0.18 | -3.8 | 85 |  |  |  |  |  |  |  |  |  | 
3 | CN1CCN(c2nc(N3CCOCC3)c3cnn(CCCCCCC(=O)NO)c3n2)CC1 |  |  |  |  | -6.2 | -0.4 |  |  |  |  |  |  | 80.3 | 59.9 | 99.5 | 90.1
4 | CS(=O)(=O)c1ccc(-c2nc(N3CCOCC3)c3cnn(CCCCCCC(=O)NO)c3n2)cc1 | 0.0765 | 0.111 | 0.168 | > 0.5 | 31 | 64 |  |  |  |  |  |  |  |  |  | 
5 | O=C(CCCCCCn1ncc2c(N3CCOCC3)nc(-c3ccc(NC(=O)Nc4ncc(Br)cn4)cc3)nc21)NO | 0.144 | 0.0608 | 0.0643 |  |  |  |  |  |  |  |  |  |  |  |  | 
6 | O=C(CCCCCCn1ncc2c(N3CCOCC3)nc(-c3cccnc3)nc21)NO | 0.296 | > 0.5 | > 0.5 | > 0.5 | -0.1 | 17 |  |  |  |  |  |  |  |  |  | 
7 | CN1CCN(C(=O)Nc2ccc(-c3nc(N4CCOCC4)c4cnn(CCCCCCC(=O)NO)c4n3)cc2)CC1 | 0.0835 | 0.0704 | 0.0622 |  |  |  | 0.0034 | 0.00701 | 0.00855 | 0.0353 | 98.1 | 52.7 |  |  |  | 
8 | O=C(CCCCCCn1ncc2c(N3CCOCC3)nc(-c3ccoc3)nc21)NO | 0.0349 | 0.0077 | 0.0156 | 0.156 | 8.4 | 35 |  |  |  |  |  |  |  |  |  | 
9 | O=C(Cn1ncc2c(N3CCOCC3)nc(N3CCOCC3)nc21)NO |  |  |  |  | 5.9 |  |  |  |  |  |  |  | 18.1 | 3.5 | 12.4 | 1.1
10 | COc1cccc(NC(=O)Nc2ccc(-c3nc(N4CCOCC4)c4cnn(CCCCCCC(=O)NO)c4n3)cc2)c1 | > 0.5 | 0.247 | 0.464 |  |  |  |  |  |  |  |  |  |  |  |  | 

Now from value to compound, other results behind:

Row | IC50 (HCT-116 [1]) [µM] | IC50 (Raji) [µM] | IC50 (MM1.S) [µM] | IC50 (MCF7) [µM] | inhibition [2] [%] | inhibition [3] [%] | IC50 [8] [µM] | IC50 (MV4-11) [µM] | IC50 (OCI-AML2) [µM] | IC50 (OCI-AML-3) [µM] | inhibition [9] [%] | inhibition [10] [%] | SMILES | inhibition at 5 µM (HCT-116 [4]) [%] | inhibition at 0.5 µM (HCT-116 [5]) [%] | inhibition at 5 µM (Ramos [6]) [%] | inhibition at 0.5 µM (Ramos [7]) [%]
11 |  |  |  |  | 17 | 21 |  |  |  |  |  |  | O=C(CCCn1ncc2c(N3CCOCC3)nc(N3CCOCC3)nc21)NO | 30.1 | 15.7 | 39.6 | 20.5
12 | 0.0429 | 0.0348 | 0.0521 |  |  |  | 0.0031 | 0.00586 | 0.00397 | 0.00801 | 83.4 | 69.3 | CCN1CCN(C(=O)Nc2ccc(-c3nc(N4CCOCC4)c4cnn(CCCCCCC(=O)NO)c4n3)cc2)CC1 |  |  |  | 
13 |  |  |  |  | -3 | -5.4 |  |  |  |  |  |  | O=C(/C=C/c1ccc(Cn2ncc3c(N4CCOCC4)nc(N4CCOCC4)nc32)cc1)NO | 59.5 | 12 | 98.2 | 16.8
14 | 0.111 | 0.127 | 0.126 |  |  |  |  | 0.0265 | 0.0328 | 0.0401 |  |  | O=C(CCCCCCn1ncc2c(N3CCOCC3)nc(-c3ccc(NC(=O)N4CCNCC4)cc3)nc21)NO |  |  |  | 
15 | 0.0669 | 0.0449 | > 0.5 | 0.372 | 3.3 | 58 |  |  |  |  |  |  | COc1ccc(-c2nc(N3CCOCC3)c3cnn(CCCCCCC(=O)NO)c3n2)cn1 |  |  |  | 
16 |  |  |  |  | 15 | -5.4 |  |  |  |  |  |  | O=C(CCCCn1ncc2c(N3CCOCC3)nc(N3CCOCC3)nc21)NO | 55.8 | 22.6 | 60.2 | 33.3
17 |  |  |  |  | 11 | -5 |  |  |  |  |  |  | O=C(CCn1ncc2c(N3CCOCC3)nc(N3CCOCC3)nc21)NO | 22.4 | 6.3 | 15.7 | 8.5

Reference: ChEMBL document CHEMBL4411315, “Discovery of Novel Dual Histone Deacetylase and Mammalian Target of Rapamycin Target Inhibitors as a Promising Strategy for Cancer Therapy” (J Med Chem, 2019)
